ABCG2 block – ABCG2 efflux pump inhibitors, primary screen, multiplex with ABCB1, IgMXP3 cells, flow cytometry | Broad substrate specificity ATP-binding cassette transporter ABCG2 (Homo sapiens), Q9UNQ0 | JC-1 efflux | inhibition, % at 6.6 µM | hit rate 0.1% among 190,000 | AID 1325, 2008;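 active = inhibition above 80%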
Target sequence (Q9UNQ0 whole entry, looked up): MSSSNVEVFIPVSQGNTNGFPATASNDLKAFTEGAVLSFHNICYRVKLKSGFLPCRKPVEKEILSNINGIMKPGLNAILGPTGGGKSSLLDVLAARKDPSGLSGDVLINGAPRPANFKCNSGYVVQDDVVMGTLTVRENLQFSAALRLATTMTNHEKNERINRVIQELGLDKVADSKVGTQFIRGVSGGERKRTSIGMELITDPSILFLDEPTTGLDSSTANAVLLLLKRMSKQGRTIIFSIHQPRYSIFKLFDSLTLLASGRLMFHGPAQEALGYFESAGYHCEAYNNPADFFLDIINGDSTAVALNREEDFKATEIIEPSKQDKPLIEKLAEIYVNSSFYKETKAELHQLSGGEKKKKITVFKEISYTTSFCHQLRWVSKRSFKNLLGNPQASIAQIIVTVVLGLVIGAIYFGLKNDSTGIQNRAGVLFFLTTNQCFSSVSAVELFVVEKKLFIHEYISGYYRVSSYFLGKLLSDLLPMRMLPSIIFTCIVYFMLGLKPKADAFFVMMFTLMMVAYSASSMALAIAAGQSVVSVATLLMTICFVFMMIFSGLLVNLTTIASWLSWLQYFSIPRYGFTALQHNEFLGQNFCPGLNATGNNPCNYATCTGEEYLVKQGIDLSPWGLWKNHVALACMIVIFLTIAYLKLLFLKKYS
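Read-out basis: Efflux inhibition in percent versus controls | Test system: ABCG2 IgMXP3 and barcoded ABCB1 CCRF-Adr cell mix | Quantity: 3 million cells/mL in well | Schedule: 10 min at 25 °C | Control set: Nicardipine as high control, DMSO as low control | Reagent: JC-1 as fluorescent efflux pump substrate | Signal: Flow cytometry of retained JC-1 fluorescence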
ABCB1 block – ABCB1 efflux pump inhibitors, primary screen, cell-based, multiplex, flow cytometry, ABCG2 counter-screen. ATP-dependent translocase ABCB1 (Homo sapiens), P08183. inhibition, % at 6.6 µM. hit rate 0.067% among 190,000. CCRF-Adr cells, JC-1 efflux; in the data active = inhibition above about 40%;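 note: higher value means more JC-1 retained so stronger ABCB1 efflux block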
RBBP9 inh – human RBBP9 inhibitors, primary screen, biochemical, fluorescence polarization, FP-Rh probe, HTS. recombinant RBBP9. inhibition, % at 7.94 µM. hit rate 0.2% among 220,000;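 active = inhibition above the campaign mean of all tested compounds plus 3 SD, cut at about 14% in these data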
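system = RBBP9 protein | input = RBBP9 at 2.5 µM in dispensed solution, before mixing | measured by = fluorescence polarization (mP), excitation 525 nm, emission 598 nm | incubation = enzyme-compound preincubation 30 min, then probe labeling 45 min, 25 °C | buffer or medium = Tris-NaCl-Pluronic buffer, pH 8.0 | compound = single dose 7.94 µM | also added = FP-Rh probe, 375 nM dispensing solution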
EP2 modulator – EP2 receptor modulators, cAMP readout, primary screen, cell-based, HTRF cAMP, PGE2 stimulation; Prostaglandin E2 receptor EP2 subtype (Homo sapiens), P43116; EP2-expressing cells, cAMP HTRF FRET, PGE2 co-stimulation; induction, % at 25 µM; hit rate 0.83% among 260,000;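 active = compounds whose cAMP rise, as percent of the full-agonist control response, exceeds 60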;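 note: rat C6 glioma line stably carrying human EP2 under a CMV promoter; the protocol text gives 20 µM as final concentration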
PGE2 EP2 inh – human EP2 receptor antagonists, primary screen, TR-FRET cAMP, C6 glioma cells; hit rate 0.52% among 260,000; AID 1422, 2008; C6 glioma cells expressing human EP2; cells stimulated with saturating PGE2; inhibition, % at 25 µM;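 active = percent inhibition above 40 after rounding to a whole number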;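 note: rat C6 glioma host cells with rolipram phosphodiesterase inhibitor present; the protocol text gives 20 µM as final concentration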
EP2 cAMP induct – cAMP induction in EP2, EP4, beta2-AR and parental cells, confirmation, counter-screen for EP2 modulator project, cell-based, five parallel assays, C6 glioma, HEK293; shares compounds with EP2 modulator; cAMP HTRF induction; plus low (about EC15) PGE2 agonist; calls only at 20 µM (by protocol); hit rate 47% among 1,300; AID 1080, 2008;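 active = cAMP induction above 50% in the main assay while under 30% in all four parallel counter assays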;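 note: rat C6 glioma cells stably expressing human EP2 receptor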
Each line names hits and unclear results; the compound was inactive in the other large screens (follow-up assays come after a bar, where shown). The list is not random: actives were taken first. Their share in the collection is about 1.5%.

CCOC(=O)c1c(-c2ccccc2)csc1/N=C/C1C(=O)CCCC1=O	none
CCCc1cc(=O)[nH]c(SCC(=O)N2CCC(C(=O)OCC)CC2)n1	EP2 modulator 68.3 | EP2 cAMP induct inactive
Cc1cc2ccccn2c1C(=O)c1ccncc1	none
O=C(c1ccccc1)N1N=C(c2ccccc2)CC1c1ccccc1O (configuration not stated)	EP2 modulator 84.8 | EP2 cAMP induct active
Cc1cc(SCC(=O)c2ccccc2)nc2ccccc12	none (no result: ABCG2 block, ABCB1 block, RBBP9 inh) | EP2 cAMP induct inactive
COc1ccc(S(=O)(=O)N(CC(=O)NCc2ccncc2)c2ccccc2)cc1OC	none (no result: ABCG2 block, ABCB1 block, RBBP9 inh)
CCSC1=N/C(=C\c2ccccc2)C(=O)N1c1ccc(OC)cc1	EP2 modulator 79 | EP2 cAMP induct active
O=C(NC1CCCCC1)[C@H]1C=CCN1S(=O)(=O)c1ccc(F)cc1	none (no result: ABCG2 block, ABCB1 block, RBBP9 inh)
N#CCSc1nc2ccccc2c(=O)n1C1CCCCC1	EP2 modulator 71 | EP2 cAMP induct active
O=C(c1ccco1)N1N=C(c2ccc(Br)cc2)CC1(O)C(F)(F)F (configuration not stated)	EP2 modulator 85.9 | EP2 cAMP induct active
CCN1C(c2ccccc2)C(C)C(=O)C(C)C1c1ccccc1 (configuration not stated)	EP2 modulator 71.1 | EP2 cAMP induct active
C=CCN1C(=O)/C(=C/c2ccc(OCC(=O)O)cc2)S/C1=N/c1nccs1	none
CCC(C)NC(=O)c1ccccc1NS(=O)(=O)c1cccs1 (configuration not stated)	none (no result: ABCG2 block, ABCB1 block, RBBP9 inh)
Cc1ccc(S(=O)(=O)NCC2COc3ccccc3O2)cc1 (configuration not stated)	none
CCn1c2ccccc2c2cc(Nc3cc(C)nc4ncnn34)ccc21	EP2 modulator 83 | EP2 cAMP induct active
CCOC(=O)C1=C(C)OC(N)=C(C#N)C1c1cc(C)sc1C (configuration not stated)	none | EP2 cAMP induct inactive
C=CCn1c(=O)c(C(=O)NCCc2ccccc2)c(O)c2ccccc21	EP2 modulator 66.8 | EP2 cAMP induct inactive
CCOC(=O)c1c(NC(=O)c2ccoc2C)sc(C)c1C	EP2 modulator 77 | EP2 cAMP induct inactive
CCn1c(=NC(=O)c2ccc(S(=O)(=O)N3CCOCC3)cc2)sc2cccc(OC)c21	EP2 modulator 68 | EP2 cAMP induct inactive
Cc1c(C(=O)N(C)C2CCN(C(C)C)CC2)nnn1-c1ccccc1	none (no result: ABCG2 block, ABCB1 block, RBBP9 inh)
Fc1cccc(COc2ccccc2C(=S)N2CCCC2)c1	none
CCCCNc1nc(N(C)c2ccccc2)nc(-n2ccnc2)n1	EP2 modulator 77 | EP2 cAMP induct active
CCOc1ccc(OCC)c(NC(=O)CSc2ncnc3scc(-c4ccccc4)c23)c1	none (no result: ABCG2 block, ABCB1 block, RBBP9 inh)
O=C(Cc1cccs1)N1CCCC1c1nc(-c2ccc(F)cc2)n[nH]1 (configuration not stated)	none (no result: ABCG2 block, ABCB1 block, RBBP9 inh)
CCn1c2ccc(F)cc2c2nc3ccccc3nc21	none | EP2 cAMP induct inactive
CCn1ncc(Br)c1C(=O)Nc1sc2c(c1C(=O)OC)CCC2	none (no result: ABCG2 block, ABCB1 block, EP2 modulator)
CC1(c2cc([N+](=O)[O-])cc([N+](=O)[O-])c2)CC(C)(C)N(C(=O)c2ccccc2)c2ccccc21 (configuration not stated)	EP2 modulator 74 | EP2 cAMP induct inactive
Cc1ccc(Cn2ccc(=O)c(OCc3c(Cl)cccc3Cl)c2C)cc1	EP2 modulator 67 | EP2 cAMP induct active
CCOC(=O)C1=C(C)N(C)C(C)=C(C(=O)OCC)C1c1ccsc1	EP2 modulator 72 | EP2 cAMP induct active
O=C(/C=C/Nc1ccccc1Oc1ccccc1)c1ccco1	EP2 modulator 64.9 | EP2 cAMP induct inactive
CC(C)N(CCNC(=O)c1oc(=O)c2ccccc2c1-c1ccccc1)Cc1ccco1	EP2 modulator 69 | EP2 cAMP induct inactive
O=C(Nc1cccc(-c2csnn2)c1)C1Oc2ccccc2O1	none (no result: ABCG2 block, ABCB1 block, RBBP9 inh)
C=CCOC(=O)c1ccc[n+](Cc2ccccc2)c1	none (no result: ABCG2 block, ABCB1 block, RBBP9 inh)
Cc1ccc(S(=O)(=O)c2c(C)cc(C)nc2Cl)cc1	none
COCCn1c(SCC(=O)NCCc2ccccc2)nnc1-c1ccco1	EP2 modulator 67 | EP2 cAMP induct inactive
COc1ccc(NC(=O)CSc2nc(-c3cccs3)cc(C(F)(F)F)c2C#N)cc1OC	none (no result: ABCG2 block, ABCB1 block, RBBP9 inh)
C=CCn1c(=O)c(C(=O)Nc2ccccc2Br)c(O)c2ccccc21	none (no result: ABCG2 block, ABCB1 block, RBBP9 inh)
CN1C(=O)/C(=C/c2ccccc2OCc2cccc(F)c2)N(C)C1=S	EP2 modulator 70 | EP2 cAMP induct active
CCc1cccc(Nc2cc(C)nc3ncnn23)c1	none
CC1(c2ccccc2)CC(C)(C)N(C(=O)C2CCCO2)c2ccccc21 (configuration not stated)	EP2 modulator 69 | EP2 cAMP induct active
CCOC(=O)c1c(NC(=O)c2c(Br)cnn2CC)sc(C)c1C	EP2 modulator 73 | EP2 cAMP induct active
COc1cc(C)c(CNC(=O)c2cnc(N3CCOCC3)nc2)cc1C(C)C	none (no result: ABCG2 block, ABCB1 block, RBBP9 inh)
Cc1ccc(C(=O)N2N=C(c3ccccc3)CC2(O)C(F)(F)F)o1 (configuration not stated)	EP2 modulator 70.2 | EP2 cAMP induct inactive
COc1ccccc1CNC(=O)C1CCN(c2nc3ccccc3n2C)CC1	none (no result: ABCG2 block, ABCB1 block, RBBP9 inh)
COc1cccc(C(c2nnnn2C2CCCCC2)N2CCN(c3cccc(C)c3C)CC2)c1OC (configuration not stated)	none (no result: ABCG2 block, ABCB1 block, RBBP9 inh)
c1ccc(-c2noc(CN3CCN(C(c4ccccc4)c4ccccc4)CC3)n2)cc1	none | EP2 cAMP induct inactive
Cc1cnc(C(=O)N[C@@H](C)Cn2nnc3ccccc32)cn1	none (no result: ABCG2 block, ABCB1 block, RBBP9 inh)
CCOC(=O)c1c(/N=C/C2C(=O)CCCC2=O)sc2c1CCCC2	none | EP2 cAMP induct inactive
O=C(c1ccco1)N1N=C(c2ccncc2)CC1(O)C(F)(F)F (configuration not stated)	none
C=Cn1cc(CN2CCC(O)(c3ccc4c(c3)OCO4)CC2)c(C)n1	none (no result: ABCG2 block, ABCB1 block, RBBP9 inh)
CSc1ncc2c(n1)-c1cc(C)ccc1SC2	EP2 modulator 78 | EP2 cAMP induct active
CCOc1ccccc1CNc1ccc(O)cc1	none
CCOC(=O)Cn1nnnc1CN(Cc1ccc(F)cc1)Cc1cc2c(C)cc(C)cc2[nH]c1=O	none (no result: ABCG2 block, ABCB1 block, RBBP9 inh)
C=CCN1C(=O)/C(=C/c2ccc(O)c(OC)c2)S/C1=N/c1nccs1	EP2 modulator 70 | EP2 cAMP induct active
